In ChEMBL document CHEMBL1772965, “Analogues and derivatives of oncrasin-1, a novel inhibitor of the C-terminal domain of RNA polymerase II and their antitumor activities” (J Med Chem, 2011) one finds IC50 and Stability data, which are given here for 22 compounds.

One data set deals with NCI-H460. The data set is described as follows: Cytotoxicity against human H460 cells assessed as cell viability after 3 days by sulforhodamine B assay. The class given is functional, cell-based. Conditions: NCI-H460, 72 h. The essentials:
(§1)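 Monolayer cultures were grown in RPMI-1640 or DMEM with 10% heat-inactivated fetal calf serum and penicillin/streptomycin, at 37°C and 5% CO2. Cells were exposed for 3 days to compound from 10−4.5 M (31.6 μM) down to 10−8 M (10 nM), with 1% DMSO as the control. Viability was read by sulforhodamine B. IC50 was the dose halving surviving cells versus control, run in quadruplicate and repeated at least three times.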

Data set [1] in a line: Stability of compound at pH 7.4. It counts as physicochemical. The conditions noted are these: buffer.
A short description of data set [2]: Stability of compound at pH 9. Conditions: buffer. It counts as physicochemical.
Data set [3] can be described thus: Stability of compound at pH 4. The class given is physicochemical. The conditions noted are these: buffer.
The nature of data set [4]: Stability of compound at pH 2. The class given is physicochemical. Conditions: buffer.
The nature of data set [5]: Cytotoxicity against mutant K-ras-transformed human T29Kt1 cells assessed as cell viability after 3 days by sulforhodamine B assay. Conditions: T29Kt1, 72 h. The class given is functional, cell-based. The essentials: as §1
Data set [6] can be described thus: Cytotoxicity against human T29 cells assessed as cell viability after 3 days by sulforhodamine B assay. The class given is cell-based. The conditions noted are these: T29, 72 h. The essentials: as §1
The nature of data set [7]: Stability of compound at pH 6. The class given is physicochemical. The conditions noted are these: buffer.

For `OCc1cn(Cc2ccc(Br)cc2)c2ccccc12`, the IC50 in the data set with NCI-H460 was 31 nM; in data set [5], 390 nM; in data set [6] it was greater than 31600 nM. Moreover, the Stability entry is reported as “Stable” in data set [1]; “Stable” in data set [2]; “Stable” in data set [3]; “Unstable” in data set [4]; “Stable” in data set [7].

Consider `OCc1cn(Cc2cccc(I)c2)c2ccccc12`, for which the half-maximal inhibitory concentration (IC50) was 100 nM in the data set with NCI-H460, 20 nM in data set [5] and greater than 31600 nM in data set [6]. In addition, the Stability entry in data set [1] is on record as “Stable”; in data set [2], “Stable”; in data set [3] it was “Stable”; in data set [4], “Unstable”; in data set [7] it was “Stable”.

As for `OCc1cn(Cc2ccc(Br)c(Br)c2)c2ccccc12`, the 50% inhibitory concentration (IC50) in the data set with NCI-H460 is 50 nM; in data set [5], 100 nM; in data set [6] it was greater than 31600 nM. In addition, the Stability entry was “Stable” in data set [1]; “Stable” in data set [2]; “Stable” in data set [3]; “Unstable” in data set [4]; “Stable” in data set [7].

Take `OCc1cn(Cc2ccc(Cl)cc2)c2cc(F)ccc12`: the IC50 is 450 nM in the data set on NCI-H460, 1000 nM in data set [5] and greater than 31600 nM in data set [6]. The Stability entry in data set [1] is reported as “Stable”; in data set [2], “Stable”; in data set [3] it was “Stable”; in data set [4], “Unstable”; in data set [7], “Stable”.

With `Cn1cc(CO)c2cc(F)ccc21`, the IC50 is 16900 nM in the data set with NCI-H460, 13800 nM in data set [5] and greater than 31600 nM in data set [6]. The Stability entry in data set [1] is “Stable”; in data set [2] it was “Stable”; in data set [3], “Stable”; in data set [4] it was “Unstable”; in data set [7], “Stable”.

Regarding `O=[N+]([O-])c1ccc(Cn2cc(CO)c3ccccc32)cc1`, the results for the concentration for half-maximal inhibition (IC50) (in the data set on NCI-H460; in data set [5]; in data set [6]) were 79 nM, 150 nM and greater than 31600 nM, respectively. Further, the Stability result in data set [1] is reported as “Stable”; in data set [2] it was “Stable”; in data set [3], “Stable”; in data set [4], “Unstable”; in data set [7] it was “Stable”.

`O=[N+]([O-])c1cccc(Cn2cc(CO)c3ccccc32)c1`: the values for the half-maximal inhibitory concentration (IC50) (in the data set on NCI-H460; in data set [5]; in data set [6]) were 39 nM, 390 nM and greater than 31600 nM, respectively. For the same compound, the Stability entry in data set [1] was “Stable”; in data set [2], “Stable”; in data set [3] it was “Stable”; in data set [4], “Unstable”; in data set [7], “Stable”.

Consider `Cc1ccc(Cn2cc(CO)c3cc(F)ccc32)cc1`, for which the 50% inhibitory concentration (IC50) in the data set with NCI-H460 was 10 nM; in data set [5], 30 nM; in data set [6], 11700 nM. Besides, the Stability result in data set [1] is on record as “Stable”; in data set [2], “Stable”; in data set [3], “Stable”; in data set [4], “Unstable”; in data set [7], “Stable”.

`OCc1cn(Cc2cccc(Br)c2)c2ccccc12`: the results for the IC50 (in the data set on NCI-H460; in data set [5]; in data set [6]) were 28 nM, 32 nM and greater than 31600 nM, respectively. Moreover, the Stability entry in data set [1] is listed as “Stable”; in data set [2], “Stable”; in data set [3], “Stable”; in data set [4] it was “Unstable”; in data set [7] it was “Stable”.

On to `OCc1cn(Cc2ccccc2Cl)c2ccccc12`, for which the IC50 with NCI-H460 was 100 nM; in data set [5] it was 2510 nM; in data set [6], greater than 31600 nM. The Stability result is “Stable” in data set [1]; “Stable” in data set [2]; “Stable” in data set [3]; “Unstable” in data set [4]; “Stable” in data set [7].

As to `OCc1cn(Cc2cccc(F)c2)c2ccccc12`, the IC50 with NCI-H460 was 40 nM; in data set [5], 20 nM; in data set [6], greater than 31600 nM. Besides, the Stability entry in data set [1] is reported as “Stable”; in data set [2], “Stable”; in data set [3] it was “Stable”; in data set [4], “Unstable”; in data set [7] it was “Stable”.

As to `Cc1cccc(Cn2cc(CO)c3ccccc32)c1`, the values for the 50% inhibitory concentration (IC50) (in the data set on NCI-H460; in data set [5]; in data set [6]) were 31 nM, 1000 nM and greater than 31600 nM, respectively. Also, the Stability result is recorded as “Stable” in data set [1]; “Stable” in data set [2]; “Stable” in data set [3]; “Unstable” in data set [4]; “Stable” in data set [7].

In the case of `COc1ccc2c(c1)c(CO)cn2Cc1ccc(Cl)cc1`, the IC50 was 1510 nM in the data set with NCI-H460, 12500 nM in data set [5] and greater than 31600 nM in data set [6]. Besides, the Stability entry in data set [1] is “Stable”; in data set [2], “Stable”; in data set [3], “Stable”; in data set [4], “Unstable”; in data set [7] it was “Stable”.

For `OCc1cn(Cc2ccc(F)cc2)c2ccccc12`, the 50% inhibitory concentration (IC50) was determined as 118 nM in the data set on NCI-H460, 30 nM in data set [5] and 17000 nM in data set [6]. In addition, the Stability entry is reported as “Stable” in data set [1]; “Stable” in data set [2]; “Stable” in data set [3]; “Unstable” in data set [4]; “Stable” in data set [7].

As for `OCc1cn(Cc2ccccc2)c2ccccc12`, the results for the IC50 (in the data set with NCI-H460; in data set [5]; in data set [6]) were 112 nM, 30 nM and 14500 nM, respectively. The Stability result in data set [1] is listed as “Stable”; in data set [2] it was “Stable”; in data set [3], “Stable”; in data set [4], “Unstable”; in data set [7], “Stable”.

For the compound `OCc1cn(Cc2ccc(Cl)c(Cl)c2)c2ccccc12`, the IC50 with NCI-H460 was 31 nM; in data set [5], 310 nM; in data set [6], greater than 31600 nM. Besides, the Stability result in data set [1] was “Stable”; in data set [2], “Stable”; in data set [3], “Stable”; in data set [4] it was “Unstable”; in data set [7], “Stable”.

Regarding `OCc1cn(Cc2ccc(Cl)cc2Cl)c2ccccc12`, the half-maximal inhibitory concentration (IC50) was 79 nM in the data set with NCI-H460, 1580 nM in data set [5] and greater than 31600 nM in data set [6]. The Stability result is on record as “Stable” in data set [1]; “Stable” in data set [2]; “Stable” in data set [3]; “Unstable” in data set [4]; “Stable” in data set [7].

As for `OCc1cn(Cc2ccc(Cl)cc2)c2ccc(F)cc12`, the values for the IC50 (in the data set on NCI-H460; in data set [5]; in data set [6]) were 30 nM, 80 nM and 8120 nM, respectively. Besides, the Stability entry in data set [1] is “Stable”; in data set [2] it was “Stable”; in data set [3] it was “Stable”; in data set [4] it was “Unstable”; in data set [7], “Stable”.

In the case of `Cc1ccc(Cn2cc(CO)c3ccccc32)cc1`, the IC50 with NCI-H460 is 31 nM; in data set [5], 150 nM; in data set [6] it was greater than 31600 nM. Besides, the Stability result in data set [1] was “Stable”; in data set [2], “Stable”; in data set [3] it was “Stable”; in data set [4], “Unstable”; in data set [7], “Stable”.

As to `OCc1cn(Cc2ccc(C(F)(F)F)cc2)c2ccccc12`, the IC50 with NCI-H460 was 1250 nM; in data set [5], 1250 nM; in data set [6], greater than 31600 nM. Moreover, the Stability entry in data set [1] is recorded as “Stable”; in data set [2] it was “Stable”; in data set [3], “Stable”; in data set [4] it was “Unstable”; in data set [7], “Stable”.

As for `COc1ccc(Cn2cc(CO)c3ccccc32)cc1`, the IC50 with NCI-H460 is 79 nM; in data set [5] it was 63 nM; in data set [6] it was greater than 31600 nM. For the same compound, the Stability entry was “Stable” in data set [1]; “Stable” in data set [2]; “Stable” in data set [3]; “Unstable” in data set [4]; “Stable” in data set [7].

As for `OCc1cn(Cc2ccc(Cl)cc2)c2ccc(Cl)cc12`, the values for the IC50 (with NCI-H460; in data set [5]; in data set [6]) were 5750 nM, 13000 nM and greater than 31600 nM, respectively. Further, the Stability entry is given as “Stable” in data set [1]; “Stable” in data set [2]; “Stable” in data set [3]; “Unstable” in data set [4]; “Stable” in data set [7].
